The target of one series is Mu-type opioid receptor (Rattus norvegicus, UniProt P33535). Briefly: Displacement of [3H]DAMGO from rat cortex mu opioid receptor after 30 mins by liquid scintillation counting analysis. In short, it runs like this: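 Rat cortex membranes prepared in 50 mM Tris pH 7.4, spun 16,500 rpm for 10 min, and incubated 30 min at 37 °C. Competition against [³H]DAMGO. Assay ended by filtration on BSA-soaked GF/B filters. Ki values are means of two experiments.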

The target in series [1] is Delta-type opioid receptor (Rattus norvegicus, UniProt P33533). Briefly: Displacement of [3H]DPDPE from rat cortex delta opioid receptor after 2.5 hrs by liquid scintillation counting analysis. (In general: Loss of bound radioactivity is the signal in a displacement assay; it reports binding, not function.)
A short description of series [2]: Half life in rat brain homogenate at 10 uM. The class given is ADME, tissue-based. Summed up:
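Peptide at a final 10 µM in rat brain homogenate (protein 21.2 mg/mL), incubated at 37 °C. Aliquots quenched in acetonitrile with internal standard in triplicate, centrifuged, and analysed by LC-MS/MS in MRM mode. Half-life from pseudo-first-order loss of the analyte/internal-standard ratio; mean of at least three experiments ± SEM.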

Series [3] deals with T1, Delta-type opioid receptor (Homo sapiens, UniProt P41143). Briefly: Agonist activity at delta opioid receptor (unknown origin) expressed in CHO cells assessed as change in cell morphology at 3.3 uM measured over 30 mins by label free binding assay relative to DPDPE. The format is cell-based. Summed up: (§1)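 Label-free biosensor (BIND) measuring cell spreading as increase in peak wavelength value. MOR in HEK293 cells, DOR in CHO cells, seeded 2 × 10⁴/well on fibronectin/collagen/albumin-coated plates and incubated overnight. Assay buffer was HBSS with 0.5–1% DMSO, equilibrated 30 min at room temperature before a baseline read. Compound added to a final 3.3 µM and read over 30 min. Response given as % of DAMGO 300 nM (MOR, n = 2) or DPDPE 10 nM (DOR, n = 4).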

Series [4] deals with Mu-type opioid receptor (Homo sapiens) (UniProt P35372). Briefly: Agonist activity at mu opioid receptor (unknown origin) expressed in HEK293 cells assessed as change in cell morphology at 3.3 uM measured over 30 mins by label free binding assay relative to DAMGO. The class given is cell-based. In short, it runs like this: as §1
The target of series [5] is T1, Delta-type opioid receptor. Briefly: Agonist activity at delta opioid receptor (unknown origin) expressed in CHO cells assessed as inhibition of forskolin-induced cAMP production at 500 nM after 30 mins by europium cryptate/d2 dye-based FRET analysis relative to DPDPE. The format is functional, cell-based. Summed up:
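DOR-expressing CHO cells, 20,000/well, exposed to test compound at 500 nM with 4 µM forskolin in PBS containing 1 mM IBMX for 30 min at room temperature. Cells then lysed with Europium cryptate and d2 acceptor reagents for 1 h, and cAMP read by FRET. Expressed as % of the 500 nM DPDPE response, n = 4.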
For orientation: Cyclic AMP is a second messenger, typically raised through Gs and lowered through Gi signalling.

The species named for another series is Rattus norvegicus. Briefly: Selectivity ratio of Ki for rat cortex mu opioid receptor to Ki for rat cortex delta opioid receptor. In short, it runs like this: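 Ki ratio (MOR/DOR), from Ki values that are means of two experiments. MOR: rat cortex homogenized in 50 mM Tris pH 7.4, spun, preincubated 30 min at 37 °C, spun again, then resuspended with bovine serum; displacement of [3H]DAMGO. DOR: 2 nM [3H]DPDPE; 2.5 h at 25 °C; unlabeled DPDPE as competitor. Filtration on GF/B.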

Where a SMILES comes first, the peptide text is derived from it. [ ]: non-standard residue; d: D form. ξ: configuration not given here. Dmt = Cc1cc(O)cc(C)c1C[C@H](N)C(=O)O; ξTiq(1-COOH) = O=C(O)C1NCCc2ccccc21; β3hF = N[C@H](CC(=O)O)Cc1ccccc1

Mu-type opioid receptor, sequence (P33535 whole entry): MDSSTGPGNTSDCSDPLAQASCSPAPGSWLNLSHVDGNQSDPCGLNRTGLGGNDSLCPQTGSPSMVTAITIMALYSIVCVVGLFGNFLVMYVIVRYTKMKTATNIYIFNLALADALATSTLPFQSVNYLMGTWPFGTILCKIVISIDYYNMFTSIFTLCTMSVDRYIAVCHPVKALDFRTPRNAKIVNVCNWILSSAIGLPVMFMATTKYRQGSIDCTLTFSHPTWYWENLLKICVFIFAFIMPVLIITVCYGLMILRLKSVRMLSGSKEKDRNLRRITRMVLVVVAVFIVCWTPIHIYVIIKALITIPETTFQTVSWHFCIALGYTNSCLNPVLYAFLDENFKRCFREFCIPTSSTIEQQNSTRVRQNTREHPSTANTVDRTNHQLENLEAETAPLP
T1 sequence (P41143 whole entry): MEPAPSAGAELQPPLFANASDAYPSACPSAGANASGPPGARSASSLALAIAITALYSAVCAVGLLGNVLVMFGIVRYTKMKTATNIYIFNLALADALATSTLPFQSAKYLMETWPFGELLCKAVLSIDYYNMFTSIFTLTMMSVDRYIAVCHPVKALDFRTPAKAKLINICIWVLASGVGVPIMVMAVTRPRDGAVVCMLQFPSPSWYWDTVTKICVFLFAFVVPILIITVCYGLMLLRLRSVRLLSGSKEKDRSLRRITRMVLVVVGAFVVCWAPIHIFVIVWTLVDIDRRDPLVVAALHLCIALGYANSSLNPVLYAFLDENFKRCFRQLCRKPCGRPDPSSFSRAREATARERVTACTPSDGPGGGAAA
Mu-type opioid receptor (Homo sapiens), sequence (P35372 whole entry): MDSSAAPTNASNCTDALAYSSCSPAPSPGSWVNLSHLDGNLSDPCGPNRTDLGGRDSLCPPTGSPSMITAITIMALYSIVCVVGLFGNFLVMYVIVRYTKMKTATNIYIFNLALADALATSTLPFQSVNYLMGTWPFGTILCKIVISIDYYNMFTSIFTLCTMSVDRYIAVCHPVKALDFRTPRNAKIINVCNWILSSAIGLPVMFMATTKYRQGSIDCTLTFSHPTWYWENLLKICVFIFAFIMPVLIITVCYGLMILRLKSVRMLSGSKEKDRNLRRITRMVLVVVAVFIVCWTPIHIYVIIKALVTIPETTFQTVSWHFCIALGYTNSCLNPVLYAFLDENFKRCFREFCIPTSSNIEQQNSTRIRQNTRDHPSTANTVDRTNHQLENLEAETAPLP
Delta-type opioid receptor (Rattus norvegicus, UniProt P33533), sequence (P33533 whole entry): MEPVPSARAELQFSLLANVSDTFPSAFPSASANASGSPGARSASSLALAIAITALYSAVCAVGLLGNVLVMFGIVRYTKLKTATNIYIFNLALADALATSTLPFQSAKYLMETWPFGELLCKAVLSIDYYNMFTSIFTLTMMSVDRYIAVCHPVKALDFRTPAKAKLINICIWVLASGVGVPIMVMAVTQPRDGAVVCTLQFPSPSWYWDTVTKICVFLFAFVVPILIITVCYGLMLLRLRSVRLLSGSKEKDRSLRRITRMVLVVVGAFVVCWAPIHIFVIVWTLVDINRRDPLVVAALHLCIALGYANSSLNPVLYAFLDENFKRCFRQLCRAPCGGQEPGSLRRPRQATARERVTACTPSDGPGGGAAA

For `N=C(N)NCCC[C@H](NC(=O)[C@H](O)[C@H](Cc1ccccc1)NC(=O)[C@@H]1CCCN1C(=O)[C@@H](N)Cc1ccc(O)cc1)C(N)=O`, the figures for the Ki (at Mu-type opioid receptor; in series [1]) were 0.086 µM and 0.483 µM, respectively.

`NC(=O)[C@@H](O)[C@@H](Cc1ccccc1)NC(=O)[C@H](Cc1ccccc1)NC(=O)[C@@H]1CCCN1C(=O)[C@@H](N)Cc1ccc(O)cc1` registered a Ki at Mu-type opioid receptor of 0.324 µM.

`NC(=O)C[C@H](Cc1ccccc1)NC(=O)[C@H](Cc1c[nH]c2ccccc12)NC(=O)[C@@H]1CCCN1C(=O)[C@@H](N)Cc1ccc(O)cc1` showed a half-life at 10 µM in series [2] of 4.57 min. Moreover, the Ki came to 0.01 µM at Mu-type opioid receptor and 4.11 µM in series [1].

`Cc1cc(O)cc(C)c1C[C@H](N)C(=O)N1CCc2ccccc2C1C(=O)N[C@@H](Cc1c[nH]c2ccccc12)C(=O)N[C@@H](Cc1ccccc1)C(N)=O` (stereo not given in full) (H-[Dmt][ξTiq(1-COOH)]WF-NH2) gave a half-life at 10 µM in series [2] of 32.2 min. Moreover, the Ki stood at 0.005 µM on Mu-type opioid receptor and 0.002 µM in series [1]. The Activity was 26% in series [3] and 43% in series [4]. The inhibition in series [5] amounted to 87%.

`NC(=O)[C@@H](O)[C@H](Cc1ccccc1)NC(=O)[C@H](Cc1c[nH]c2ccccc12)NC(=O)[C@@H]1CCCN1C(=O)[C@@H](N)Cc1ccc(O)cc1` had a half-life at 10 µM in series [2] of 3.57 min. Further, the Ki on Mu-type opioid receptor is 0.01 µM; in series [1], 0.508 µM.

For `NC(=O)[C@H](Cc1c[nH]c2ccccc12)NC(=O)[C@H](O)[C@H](Cc1ccccc1)NC(=O)[C@@H]1CCCN1C(=O)[C@@H](N)Cc1ccc(O)cc1`, the affinity on Mu-type opioid receptor corresponds to a Ki of 0.013 µM.

`NC(=O)[C@H](Cc1ccccc1)NC(=O)[C@H](O)[C@H](Cc1ccccc1)NC(=O)[C@@H]1CCCN1C(=O)[C@@H](N)Cc1ccc(O)cc1` came in with a half-life at 10 µM in series [2] of 6.52 min. The results for the Ki (on Mu-type opioid receptor; in series [1]) were 0.009 µM and 3.29 µM, respectively.

For `NC(=O)[C@H](Cc1ccccc1)NC(=O)C[C@H](Cc1ccccc1)NC(=O)[C@@H]1CCCN1C(=O)[C@@H](N)Cc1ccc(O)cc1`, the values for the Ki (at Mu-type opioid receptor; in series [1]) were 0.024 µM and 0.385 µM, respectively.

As to `NC(=O)[C@@H](O)[C@@H](Cc1ccccc1)NC(=O)[C@H](Cc1c[nH]c2ccccc12)NC(=O)[C@@H]1CCCN1C(=O)[C@@H](N)Cc1ccc(O)cc1`, the Ki on Mu-type opioid receptor came to 0.176 µM; in series [1], 0.287 µM.

For `NC(=O)C(Cc1ccc2ccccc2c1)NC(=O)[C@H](O)[C@H](Cc1ccccc1)NC(=O)[C@@H]1CCCN1C(=O)[C@@H](N)Cc1ccc(O)cc1` (stereo not given in full), the values for the Ki (on Mu-type opioid receptor; in series [1]) were 0.039 µM and 0.757 µM, respectively.

Turning to `NC(=O)[C@H](O)[C@H](Cc1ccccc1)NC(=O)[C@H](Cc1ccccc1)NC(=O)[C@@H]1CCCN1C(=O)[C@@H](N)Cc1ccc(O)cc1`, the Ki at Mu-type opioid receptor came out at 0.033 µM.

In series [2], `Cc1cc(O)cc(C)c1C[C@H](N)C(=O)N1CCc2ccccc2C1C(=O)N[C@@H](Cc1c[nH]c2ccccc12)C(=O)N[C@H](CC(N)=O)Cc1ccccc1` (stereo partly drawn) (H-[Dmt][ξTiq(1-COOH)]W[β3hF]-NH2) yielded a half-life at 10 µM above 120 min. Also, the results for the Ki (on Mu-type opioid receptor; in series [1]) were 0.014 µM and 0.001 µM, respectively.

`NC(=O)[C@H](Cc1ccccc1)NC(=O)[C@@H](O)[C@H](Cc1ccccc1)NC(=O)[C@@H]1CCCN1C(=O)[C@@H](N)Cc1ccc(O)cc1`: the Ki was 0.497 µM on Mu-type opioid receptor and 1.79 µM in series [1].

On Mu-type opioid receptor, `NC(=O)[C@H](O)[C@@H](Cc1ccccc1)NC(=O)[C@H](Cc1ccccc1)NC(=O)[C@@H]1CCCN1C(=O)[C@@H](N)Cc1ccc(O)cc1` showed a Ki of 0.447 µM.

As for `NC(=O)C(Cc1ccc(F)cc1)NC(=O)[C@H](O)[C@H](Cc1ccccc1)NC(=O)[C@@H]1CCCN1C(=O)[C@@H](N)Cc1ccc(O)cc1` (stereo not given in full), the Ki at Mu-type opioid receptor worked out at 0.207 µM; in series [1], 0.829 µM.

Take `NC(=O)[C@H](Cc1ccccc1)NC(=O)[C@H](Cc1ccccc1)NC(=O)[C@@H]1CCCN1C(=O)[C@@H](N)Cc1ccc(O)cc1` [ENDOMORPHIN 2]: the half-life at 10 µM in series [2] is 0.75 min. Also, the Activity in series [3] was 52%; in series [4], 98%.

For the compound `NC(=O)[C@H](Cc1ccccc1)NC(=O)[C@H](Cc1c[nH]c2ccccc12)NC(=O)[C@@H]1CCCN1C(=O)[C@@H](N)Cc1ccc(O)cc1`, the Activity in series [3] came to 49%.

Turning to `NC(=O)[C@H](O)[C@H](Cc1ccccc1)NC(=O)[C@H](Cc1c[nH]c2ccccc12)NC(=O)[C@@H]1CCCN1C(=O)[C@@H](N)Cc1ccc(O)cc1`, the Ki at Mu-type opioid receptor worked out at 0.025 µM; in series [1], 0.453 µM.

As for `Cc1cc(O)cc(C)c1C[C@H](N)C(=O)N1CCc2ccccc2C1C(=O)N[C@H](CC(=O)N[C@@H](Cc1ccccc1)C(N)=O)Cc1ccccc1` (stereo partly drawn) (H-[Dmt][ξTiq(1-COOH)][β3hF]F-NH2), the half-life at 10 µM in series [2] is above 120 min. The Ratio Ki in the series filed under Rattus norvegicus is 6. For the same compound, the Ki amounted to 0.006 µM at Mu-type opioid receptor and 0.001 µM in series [1].

With `NC(=O)[C@H](Cc1ccccc1)NC(=O)[C@H](O)[C@@H](Cc1ccccc1)NC(=O)[C@@H]1CCCN1C(=O)[C@@H](N)Cc1ccc(O)cc1`, the Ki at Mu-type opioid receptor amounted to 2.08 µM; in series [1], 1.22 µM.

On to `NC(=O)[C@H](Cc1ccccc1)NC(=O)[C@@H](O)[C@@H](Cc1ccccc1)NC(=O)[C@@H]1CCCN1C(=O)[C@@H](N)Cc1ccc(O)cc1`, for which the Ki at Mu-type opioid receptor turned out to be 0.202 µM; in series [1], 0.593 µM.

`NC(=O)C[C@H](Cc1ccccc1)NC(=O)[C@H](Cc1ccccc1)NC(=O)[C@@H]1CCCN1C(=O)[C@@H](N)Cc1ccc(O)cc1`: the Ki at Mu-type opioid receptor was found to be 0.023 µM; in series [1] it was 2.5 µM.

In the case of `NC(=O)[C@H](O)[C@@H](Cc1ccccc1)NC(=O)[C@H](Cc1c[nH]c2ccccc12)NC(=O)[C@@H]1CCCN1C(=O)[C@@H](N)Cc1ccc(O)cc1`, the values for the Ki (on Mu-type opioid receptor; in series [1]) were 0.243 µM and 0.441 µM, respectively.

In series [2], `Cc1cc(O)cc(C)c1C[C@H](N)C(=O)N1CCc2ccccc2C1C(=O)N[C@@H](Cc1ccccc1)C(=O)N[C@@H](Cc1ccccc1)[C@H](O)C(N)=O` (stereo not given in full) registered a half-life at 10 µM of 49 min. The results for the inhibitory constant (Ki) (at Mu-type opioid receptor; in series [1]) were 0.012 µM and 0.001 µM, respectively. Besides, the Activity is 82% in series [3] and 51% in series [4].

In turn, `NC(=O)[C@@H](O)[C@H](Cc1ccccc1)NC(=O)[C@H](Cc1ccccc1)NC(=O)[C@@H]1CCCN1C(=O)[C@@H](N)Cc1ccc(O)cc1` yielded a half-life at 10 µM in series [2] of 2.3 min. In addition, the Ki at Mu-type opioid receptor was determined as 0.017 µM.

With `Cc1cc(O)cc(C)c1C[C@H](N)C(=O)N1CCc2ccccc2C1C(=O)N[C@@H](Cc1ccccc1)C(=O)N[C@@H](Cc1ccccc1)[C@@H](O)C(N)=O` (stereo not given in full), in series [2], the half-life at 10 µM amounted to 82.6 min. Besides, the Ki was 0.015 µM on Mu-type opioid receptor and 0.0005 µM in series [1]. Also, the figures for the Activity in series [3] and in series [4] were 22% and 52%, respectively.

`Cc1cc(O)cc(C)c1C[C@H](N)C(=O)N1CCc2ccccc2C1C(=O)N[C@@H](Cc1c[nH]c2ccccc12)C(=O)N[C@@H](Cc1ccccc1)[C@H](O)C(N)=O` (stereo not given in full) yielded a half-life at 10 µM in series [2] above 120 min. The figures for the Ki (on Mu-type opioid receptor; in series [1]) were 0.003 µM and 0.0008 µM, respectively. Moreover, the Activity was determined as 45% in series [3] and 50% in series [4]. Besides, the inhibition in series [5] was 104%.

Broadly, the Ki is a dissociation constant, usually derived from enzyme kinetics or from competition with a known ligand. A lower Ki goes with higher affinity. In general, half-life refers to how long it takes for the measured level to halve. For orientation: inhibition means the relative decrease from the control value, in per cent.

The values above are taken from ChEMBL document CHEMBL3407426, “Synthesis and biological evaluations of novel endomorphin analogues containing α-hydroxy-β-phenylalanine (AHPBA) displaying mixed μ/δ opioid receptor agonist and δ opioid receptor antagonist activities” (Eur J Med Chem, 2015).
